Several values for one entry are separate records, joined by “and”; a condition that tells them apart may be missing. Equal values may be shown once.
System: U2OS
Experiment: Multiplex assay against U2OS
Format: toxicity, cell-based
Details: human
Method in brief: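 Live cells were stained at seeding with Hoechst33342, BioTracker Green Microtubule Cytoskeleton Dye, MitoTracker Red and Annexin V Alexa Fluor 680, then imaged on a CQ1 microscope at 37°C and 5% CO2 after compound addition. CellPathfinder machine-learning gating split cells into Hoechst high-intensity objects or normal cells. Normal cells were split into healthy, pyknosed or fragmented nuclei, and pyknosed cells into mitotic or apoptotic. Tubulin, mitochondrial-mass and membrane-permeability phenotypes are per cents of healthy-nucleus cells.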

[1] = 12 h, 1 µM, compound concentration 1 uM
[2] = 12 h, 10 µM, compound concentration 10 uM
[3] = 24 h, 1 µM, compound concentration 1 uM
[4] = 24 h, 10 µM, compound concentration 10 uM
[5] = 48 h, 1 µM, compound concentration 1 uM
[6] = 48 h, 10 µM, compound concentration 10 uM

## O=C1NC(NC23CC4CC(CC(C4)C2)C3)=N/C1=C\c1ccc2ncsc2c1
[1]
  Population Apoptotic (%): 51.02% and 44.83%
  Population Fragmented Nuclei (%): 17.88% and 22.19%
  Population Healthy Nuclei (%): 75% and 69.66%
  Population Hoechst High Intensity Objects (%): 0.86% and 0%
  Population Membrane Permeable-Phenotype (%): 0.97% and 3.63%
  Population Mitochondria Different-Phenotype (%): 0% and 3.23%
  Population Mitotic Cells (%): 48.98% and 55.17%
  Population Normal (%): 99.14% and 100%
  Population Pyknosed Nuclei (%): 7.12% and 8.15%
  Population Tubulin-Different-Phenotype (%): 0.58% and 2.82%
  Total Cell Count: 694 and 356
[2]
  Population Apoptotic (%): 44.44% and 38.46%
  Population Fragmented Nuclei (%): 64.07% and 81%
  Population Healthy Nuclei (%): 21.59% and 11.58%
  Population Membrane Permeable-Phenotype (%): 0.82% and 0%
  Population Mitochondria Different-Phenotype (%): 0% and 1.41%
  Population Mitotic Cells (%): 55.56% and 61.54%
  Population Normal (%): 52.03% and 84.32%
  Population Pyknosed Nuclei (%): 14.34% and 7.42%
  Population Tubulin-Different-Phenotype (%): 0% and 1.41%
  Total Cell Count: 1086 and 1454
[3]
  Population Apoptotic (%): 50% and 44.68%
  Population Fragmented Nuclei (%): 19.28% and 20.63%
  Population Healthy Nuclei (%): 75.17% and 67.96%
  Population Hoechst High Intensity Objects (%): 0.69% and 0%
  Population Membrane Permeable-Phenotype (%): 1.48% and 2.86%
  Population Mitochondria Different-Phenotype (%): 0.37% and 5.71%
  Population Mitotic Cells (%): 50% and 55.32%
  Population Normal (%): 99.31% and 100%
  Population Pyknosed Nuclei (%): 5.55% and 11.41%
  Population Tubulin-Different-Phenotype (%): 2.03% and 2.86%
  Total Cell Count: 726 and 412
[4]
  Population Apoptotic (%): 45.1% and 35.71%
  Population Fragmented Nuclei (%): 58.49% and 84.85%
  Population Healthy Nuclei (%): 17.9% and 8.37%
  Population Membrane Permeable-Phenotype (%): 0%
  Population Mitochondria Different-Phenotype (%): 0%
  Population Mitotic Cells (%): 54.9% and 64.29%
  Population Normal (%): 60.11% and 86.9%
  Population Tubulin-Different-Phenotype (%): 0%
  Total Cell Count: 1078 and 1664
[5]
  Population Apoptotic (%): 50% and 51.75%
  Population Fragmented Nuclei (%): 22.08% and 20.53%
  Population Healthy Nuclei (%): 72.6% and 58%
  Population Hoechst High Intensity Objects (%): 3.35% and 1.12%
  Population Membrane Permeable-Phenotype (%): 1.27% and 2.27%
  Population Mitochondria Different-Phenotype (%): 0.32% and 9.42%
  Population Mitotic Cells (%): 50% and 48.25%
  Population Normal (%): 96.65% and 98.88%
  Population Tubulin-Different-Phenotype (%): 2.23% and 2.6%
  Total Cell Count: 895 and 537
[6]
  Population Apoptotic (%): 51.13% and 47.24%
  Population Fragmented Nuclei (%): 58.82% and 85.02%
  Population Healthy Nuclei (%): 12.73% and 6.82%
  Population Hoechst High Intensity Objects (%): 31% and 15.76%
  Population Membrane Permeable-Phenotype (%): 0% and 1.89%
  Population Mitochondria Different-Phenotype (%): 0% and 0.94%
  Population Mitotic Cells (%): 48.87% and 52.76%
  Population Normal (%): 69% and 84.24%
  Population Tubulin-Different-Phenotype (%): 0%
  Total Cell Count: 1355 and 1846

## CC[C@@H](C)Nc1nc(C)nc2c(-c3ccc(OC)nc3C)c(C)nn12 [PEXACERFONT]
[1]
  Population Apoptotic (%): 73% and 87%
  Population Fragmented Nuclei (%): 24% and 17%
  Population Healthy Nuclei (%): 66% and 76%
  Population Hoechst High Intensity Objects (%): 3% and 0%
  Population Membrane Permeable-Phenotype (%): 2% and 1%
  Population Mitochondria Different-Phenotype (%): 3% and 0%
  Population Mitotic Cells (%): 26% and 12%
  Population Normal (%): 96% and 99%
  Population Pyknosed Nuclei (%): 9% and 5%
  Population Tubulin-Different-Phenotype (%): 2% and 0%
  Total Cell Count: 258 and 136
[2]
  Population Apoptotic (%): 90%
  Population Fragmented Nuclei (%): 26% and 21%
  Population Healthy Nuclei (%): 64% and 70%
  Population Hoechst High Intensity Objects (%): 1%
  Population Membrane Permeable-Phenotype (%): 2% and 12%
  Population Mitochondria Different-Phenotype (%): 1% and 7%
  Population Mitotic Cells (%): 9% and 10%
  Population Normal (%): 98%
  Population Pyknosed Nuclei (%): 8% and 7%
  Population Tubulin-Different-Phenotype (%): 1% and 4%
  Total Cell Count: 265 and 128
[3]
  Population Apoptotic (%): 80% and 85%
  Population Fragmented Nuclei (%): 21% and 16%
  Population Healthy Nuclei (%): 69% and 75%
  Population Hoechst High Intensity Objects (%): 2%
  Population Membrane Permeable-Phenotype (%): 5% and 3%
  Population Mitochondria Different-Phenotype (%): 2% and 6%
  Population Mitotic Cells (%): 20% and 14%
  Population Normal (%): 97%
  Population Pyknosed Nuclei (%): 8%
  Population Tubulin-Different-Phenotype (%): 2%
  Total Cell Count: 346 and 172
[4]
  Population Apoptotic (%): 80% and 92%
  Population Fragmented Nuclei (%): 21% and 14%
  Population Healthy Nuclei (%): 71% and 77%
  Population Hoechst High Intensity Objects (%): 2% and 0%
  Population Membrane Permeable-Phenotype (%): 5% and 7%
  Population Mitochondria Different-Phenotype (%): 3%
  Population Mitotic Cells (%): 19% and 7%
  Population Normal (%): 97% and 99%
  Population Pyknosed Nuclei (%): 7% and 8%
  Population Tubulin-Different-Phenotype (%): 4% and 3%
  Total Cell Count: 307 and 159
[5]
  Population Apoptotic (%): 88% and 91%
  Population Fragmented Nuclei (%): 16%
  Population Healthy Nuclei (%): 75% and 73%
  Population Hoechst High Intensity Objects (%): 1% and 2%
  Population Membrane Permeable-Phenotype (%): 3% and 5%
  Population Mitochondria Different-Phenotype (%): 1% and 4%
  Population Mitotic Cells (%): 11% and 8%
  Population Normal (%): 98% and 97%
  Population Pyknosed Nuclei (%): 7% and 9%
  Population Tubulin-Different-Phenotype (%): 1% and 4%
  Total Cell Count: 476 and 261
[6]
  Population Apoptotic (%): 94% and 100%
  Population Fragmented Nuclei (%): 17% and 13%
  Population Healthy Nuclei (%): 74% and 77%
  Population Hoechst High Intensity Objects (%): 1%
  Population Membrane Permeable-Phenotype (%): 4% and 6%
  Population Mitochondria Different-Phenotype (%): 1% and 3%
  Population Mitotic Cells (%): 5% and 0%
  Population Normal (%): 98%
  Population Pyknosed Nuclei (%): 8%
  Population Tubulin-Different-Phenotype (%): 1% and 2%
  Total Cell Count: 478 and 242

Reference: ChEMBL document CHEMBL5724801, “EUbOPEN Chemogenomics Library - Multiplex” (2024)
